Assay results from ChEMBL document CHEMBL3351723, “New derivatives of lupane triterpenoids disturb breast cancer mitochondria and induce cell death” (Bioorg Med Chem, 2014).

Key:
Liver microsome [1] = experiment: Effect on mitochondrial transmembrane potential in Wistar Han rat liver mitochondria energized with succinate assessed as ADP depolarization at 0.667 ug/mg of protein (reference value: 25.3 +/- 2.1 mV); assay type: functional
BJ = experiment: Induction of apoptosis in human BJ cells assessed as distribution of mitochondrial polarization and morphology at 0.25 ug/ml after 6 hrs by confocal microscopy; assay type: cell-based
Summary of the method: (§1)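 Cells were seeded on glass coverslips and left to attach for 24 h. They were then exposed to vehicle or 0.25 μg/ml compound for 6 h. For the last 30 min they were loaded with 100 nM TMRM in saline buffer with 15 mM glucose, and the probe was kept present during imaging. Mitochondrial polarization and morphology were imaged by fluorescence microscopy, and the TMRM fluorescence standard deviation was quantified. Four independent preparations, mean ± SEM.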

[2] = Induction of apoptosis in human MCF12A cells assessed as distribution of mitochondrial polarization and morphology at 0.25 ug/ml after 6 hrs by confocal microscopy; assay type: cell-based; conditions: mcf-12a; summary of the method: as §1
Liver microsome [3] = experiment: Effect on mitochondrial transmembrane potential in Wistar Han rat liver mitochondria energized with succinate assessed as time duration of lag phase at 0.133 ug/mg of protein (reference value: 40.5 +/- 4.5 sec); assay type: functional
Summary of the method: (§2)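 Isolated male Wistar rat liver mitochondria (1.5 mg protein) in 125 mM sucrose, 65 mM KCl, 5 mM KH2PO4, 2.5 mM MgCl2, 5 mM HEPES pH 7.4, 30°C, with 3 μM TPP+. Compound added for 1 min, then 10 mM succinate plus 3 μM rotenone. State 3 started with ADP (83.3 nmol/mg protein). ΔΨ read with a TPP+-selective electrode and calculated by the Kamo equation without binding correction.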

Liver microsome [4] = experiment: Effect on mitochondrial transmembrane potential in Wistar Han rat liver mitochondria energized with succinate assessed as mitochondrial transmembrane electropotential at 0.133 ug/mg of protein (reference value: 216.0 +/- 7.4 mV); assay type: functional
Liver microsome [5] = experiment: Effect on mitochondrial transmembrane potential in Wistar Han rat liver mitochondria energized with succinate assessed as mitochondrial transmembrane electropotential at 1.333 ug/mg of protein (reference value: 216.0 +/- 7.4 mV); assay type: functional; summary of the method: as §2
Liver microsome [6] = experiment: Effect on mitochondrial transmembrane potential in Wistar Han rat liver mitochondria energized with succinate assessed as ADP depolarization at 0.133 ug/mg of protein (reference value: 34.7 +/- 1.4 mV); assay type: functional
Liver microsome [7] = experiment: Effect on mitochondrial transmembrane potential in Wistar Han rat liver mitochondria energized with succinate assessed as ADP depolarization at 0.333 ug/mg of protein (reference value: 34.7 +/- 1.4 mV); assay type: functional
Liver microsome [8] = experiment: Effect on mitochondrial transmembrane potential in Wistar Han rat liver mitochondria energized with succinate assessed as time duration of lag phase at 0.333 ug/mg of protein (reference value: 82.8 +/- 23.5 sec); assay type: functional; summary of the method: as §2
Liver microsome [9] = experiment: Effect on mitochondrial transmembrane potential in Wistar Han rat liver mitochondria energized with succinate assessed as time duration of lag phase at 1.333 ug/mg of protein (reference value: 82.8 +/- 23.5 sec); assay type: functional; summary of the method: as §2
Liver microsome [10] = experiment: Effect on mitochondrial transmembrane potential in Wistar Han rat liver mitochondria energized with succinate assessed as mitochondrial transmembrane electropotential at 1.333 ug/mg of protein (reference value: 220.6 +/- 2.5 mV); assay type: functional; summary of the method: as §2
Liver microsome [11] = experiment: Effect on mitochondrial transmembrane potential in Wistar Han rat liver mitochondria energized with succinate assessed as ADP depolarization at 0.133 ug/mg of protein (reference value: 34.6 +/- 1.9 mV); assay type: functional

Structure (SMILES): C=C(C)[C@@H]1CC[C@]2(COC(=O)CC[n+]3ccc(N(C)C)cc3)CC[C@]3(C)[C@H](CC[C@@H]4[C@@]5(C)CC[C@H](OC(=O)CC[n+]6ccc(N(C)C)cc6)C(C)(C)[C@@H]5CC[C@]43C)[C@@H]12.[Cl-].[Cl-]
- Activity (Liver microsome [1]): 23.1 mV
- Activity (BJ): Non-toxic
- Activity [2]: Non-toxic

Structure (SMILES): C=C(C)[C@@H]1CC[C@]2(COC(=O)C(CC)[n+]3ccc(N(C)C)cc3)CC[C@]3(C)[C@H](CC[C@@H]4[C@@]5(C)CC[C@H](OC(=O)C(CC)[n+]6ccc(N(C)C)cc6)C(C)(C)[C@@H]5CC[C@]43C)[C@@H]12 (some centres not stated)
- TIME (Liver microsome [3]): 0.0122 h

Structure (SMILES): C=C(C)[C@@H]1CC[C@]2(COC(=O)C[n+]3ccc(N(C)C)cc3)CC[C@]3(C)[C@H](CC[C@@H]4[C@@]5(C)CC[C@H](OC(=O)C[n+]6ccc(N(C)C)cc6)C(C)(C)[C@@H]5CC[C@]43C)[C@@H]12.[Cl-].[Cl-]
- Activity (Liver microsome [4]): 212 mV
- Activity (Liver microsome [5]): 201 mV
- Activity (Liver microsome [6]): 29.8 mV
- Activity (Liver microsome [7]): 29 mV
- TIME (Liver microsome [8]): 0.0217 h
- TIME (Liver microsome [9]): 0.033 h

Structure (SMILES): C=C(C)[C@@H]1CC[C@]2(COC(=O)C[N+](C)(C)C(C)C)CC[C@]3(C)[C@H](CC[C@@H]4[C@@]5(C)CC[C@H](OC(=O)C[N+](C)(C)C(C)C)C(C)(C)[C@@H]5CC[C@]43C)[C@@H]12.[Cl-].[Cl-]
- Activity (Liver microsome [10]): 206 mV
- Activity (Liver microsome [11]): 30.3 mV
